Here are results for one compound from ChEMBL document CHEMBL4033780, “Lipidated Brartemicin Analogues Are Potent Th1-Stimulating Vaccine Adjuvants” (J Med Chem, 2018).

The test system of series [1] is BMDM. The series is described as follows: Immunostimulatory activity in mincle-/- C57BL/6 mouse GM-CSF derived BMDM assessed as increase in IL-6 release at […] after 24 hrs by sandwich ELISA method. Type of series: functional, cell-based. A digest of the protocol: (§1)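 Wild-type or Mincle−/− C57BL/6 bone marrow was cultured 8 days with GM-CSF 50 ng/mL in complete RPMI. Macrophages were detached with Acutase and seeded on ligand-coated plates (0.1 or 1 nmol/well); LPS 100 ng/mL was used as comparator. Supernatant was taken at 24 h and TNF, IL-6, IL-1β and MIP-2 measured by sandwich ELISA. Representative of three experiments in triplicate (±SD).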

The species entered for series [2] is Mus musculus. Nature of the series: Adjuvant activity in immunized C57BL/6 mouse assessed as increase in OVA-specific IgG1 production in serum at 0.3 umol treated with ovalbumin for 7 days followed by stimulation with OVA for 7 days and restimulation with OVA measured 24 to 48 hrs post OVA challenge relative to control. It counts as functional. A digest of the protocol:
(§2)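 Sera were taken on days 0, 7 and 14 from C57BL/6 mice sensitized s.c. with emulsion containing OVA 200 μg ± adjuvant 0.3 μmol and footpad-challenged with OVA on day 7. OVA-specific IgG, IgG1, IgG2b and IgG2c were measured by ELISA with HRP-coupled anti-mouse secondaries. EC50 was taken from absorbance at 450 nm plotted against log serum concentration.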

For series [3], the species on record is Mus musculus. The series is described as follows: Adjuvant activity in immunized C57BL/6 mouse assessed as increase in OVA-specific IgG2b production in serum at 0.3 umol treated with ovalbumin for 7 days followed by stimulation with OVA for 7 days and restimulation with OVA measured 24 to 48 hrs post OVA challenge. Type of series: functional.
The subject of series [4] is BMDM. The series is described as follows: Immunostimulatory activity in mincle-/- C57BL/6 mouse GM-CSF derived BMDM assessed as increase in IL-1beta release at […] after 24 hrs by sandwich ELISA method. Type of series: functional, cell-based. The method in brief: as §1
In general terms: In an ELISA, binding on a coated surface is turned into a signal by an enzyme label.

A further series concerns Th17. Nature of the series: Immunostimulatory activity in OT-2 TCR transgenic mouse CD4+ Th17 cells co-cultured with C57BL/6 mouse BMDM assessed as increase in ovalbumin-specific IL-17 release at 0.1 nmol after 48 hrs by ELISA. It counts as functional, cell-based. A digest of the protocol:
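OT-II CD4+ T cells (1×10^5) were cocultured with GM-CSF bone-marrow cells (1×10^4) on wells coated with glycolipid 0.1 nmol/well or isopropanol only, with OVA323–339 peptide at 0, 0.1 or 1 μM. Supernatant was collected after 48 h and IFN-γ and IL-17 measured by ELISA. Representative of two experiments in triplicate (±SD).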

For series [5], the species on record is Mus musculus. Nature of the series: Adjuvant activity in immunized C57BL/6 mouse assessed as increase in OVA-specific IgG2c production in serum at 0.3 umol treated with ovalbumin for 7 days followed by stimulation with OVA for 7 days and restimulation with OVA measured 24 to 48 hrs post OVA challenge relative to control. It counts as functional.
In series [6] the test system is BMDM. Nature of the series: Immunostimulatory activity in mincle-/- C57BL/6 mouse GM-CSF derived BMDM assessed as increase in TNF release at […] after 24 hrs by sandwich ELISA method. Type of series: functional, cell-based. The method in brief:
as §1

Series [7] has as its system BMDM. The series is described as follows: Immunostimulatory activity in mincle-/- C57BL/6 mouse GM-CSF derived BMDM assessed as increase in MIP2 release at […] after 24 hrs by sandwich ELISA method. Type of series: functional, cell-based. The method in brief:
as §1

Series [8] concerns the target T1, C-type lectin domain family 4 member E (Mus musculus) (UniProt Q9R0Q8).
T1 sequence (whole entry): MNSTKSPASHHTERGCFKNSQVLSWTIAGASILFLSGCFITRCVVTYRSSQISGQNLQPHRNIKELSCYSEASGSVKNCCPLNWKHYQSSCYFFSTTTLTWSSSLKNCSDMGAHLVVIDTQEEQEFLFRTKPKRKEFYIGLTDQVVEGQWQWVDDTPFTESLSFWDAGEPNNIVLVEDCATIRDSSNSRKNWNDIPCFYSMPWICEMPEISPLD
The series is described as follows: Agonist activity at mincle in wild type C57BL/6 mouse GM-CSF derived BMDM assessed as increase in MIP2 release at 0.1 to 1 nmol after 24 hrs by sandwich ELISA. The method in brief:
as §1

Series [9] addresses T1, C-type lectin domain family 4 member E (Mus musculus). Nature of the series: Agonist activity at mouse mincle coupled with FcRgamma expressed in 2B4-NFAT-GFP reporter cells after 18 hrs by flow cytometric analysis. Type of series: cell-based. The method in brief:
(§3)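 2B4 NFAT-GFP reporter cells expressing mouse or human Mincle plus FcRγ were placed on plates coated with ligand at 0.01, 0.1 or 1 nmol/well; cells expressing FcRγ only served as negative control. Ligand was coated from isopropanol, 0.05 mM, and solvent evaporated. After 18 h, cells were harvested, stained with propidium iodide and GFP read by flow cytometry. Mean of three experiments in duplicate (±SEM).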

The species entered for series [10] is Mus musculus. Nature of the series: Adjuvant activity in immunized C57BL/6 mouse assessed as increase in OVA-specific IgG production in serum at 0.3 umol treated with ovalbumin for 7 days followed by stimulation with OVA for 7 days and restimulation with OVA measured 24 to 48 hrs post OVA challenge. It counts as functional. A digest of the protocol: as §2

The target of series [11] is T1, C-type lectin domain family 4 member E (Mus musculus). Nature of the series: Agonist activity at mincle in wild type C57BL/6 mouse GM-CSF derived BMDM assessed as increase in IL-6 release at 0.1 to 1 nmol after 24 hrs by sandwich ELISA. The method in brief: as §1
The species named for series [12] is Mus musculus. Nature of the series: Adjuvant activity in immunized C57BL/6 mouse assessed as footpad swelling at 0.3 umol treated with ovalbumin for 7 days followed by stimulation with OVA for 7 days measured 24 to 48 hrs post OVA challenge. It counts as functional.
The target in series [13] is T2, C-type lectin domain family 4 member E (Homo sapiens) (UniProt Q9ULY5).
T2 sequence (whole entry): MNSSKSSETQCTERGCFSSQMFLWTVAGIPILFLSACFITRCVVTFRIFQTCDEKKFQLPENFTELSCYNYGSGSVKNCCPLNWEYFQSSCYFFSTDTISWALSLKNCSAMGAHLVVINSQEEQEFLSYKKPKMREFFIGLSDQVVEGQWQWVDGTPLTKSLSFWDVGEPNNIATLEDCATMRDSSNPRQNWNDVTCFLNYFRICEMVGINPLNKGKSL
Nature of the series: Agonist activity at human mincle coupled with FcRgamma expressed in 2B4-NFAT-GFP reporter cells after 18 hrs by flow cytometric analysis. It counts as cell-based. A digest of the protocol: as §3
On the technique in general: In flow cytometry, cells or beads pass a laser one at a time.

Series [14] has as its target T1, C-type lectin domain family 4 member E (Mus musculus). The series is described as follows: Agonist activity at mincle in wild type C57BL/6 mouse GM-CSF derived BMDM assessed as increase in TNF release at 0.1 to 1 nmol after 24 hrs by sandwich ELISA. The method in brief:
as §1

Series [15] is described as follows: Toxicity in Atlantic horseshoe crab blood limulus amebocyte lysate by chromogenic endotoxin test. To be noted: limulus polyphemus. The method in brief: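 Endotoxin was measured by chromogenic Limulus amebocyte lysate assay at a sensitivity of ≤0.1 EU/mL.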

SMILES strings stand for the structures. The source made the active and inactive calls. The calls are words filed in the database; no cut-off is given here. Where only a bound is given, the exact number is not on record here.

Consider `CCCCCCCCCCCCCCCCCCOc1ccc(C(=O)OC[C@H]2O[C@H](O[C@H]3O[C@H](COC(=O)c4ccc(OCCCCCCCCCCCCCCCCCC)cc4O)[C@@H](O)[C@H](O)[C@H]3O)[C@H](O)[C@@H](O)[C@@H]2O)c(O)c1`, for which the result with BMDM [1], with BMDM [4], in the series with BMDM [6], with BMDM [7] and in the series listed under Mus musculus [12] was inactive. In addition, the “fold change (FC)” value turned out to be 2 in the series listed under Mus musculus [2] and 3 in the series listed under Mus musculus [5]. The result (in the series listed under Mus musculus [3]; with Th17; in [8]; in the series listed under Mus musculus [10]; in series [11]; in [14]) was Active. The Activity entry in series [9] was “Dose-dependent effect”; in series [13], “Dose-dependent effect”; in [15], “<= 0.1 EU/ml”.
